S1P1 ag pot – agonists and agonism potentiators of human S1P1 receptor; activation, % at 9.5 µM; P21453; 0.57% of 56,000 active; S1P1 CRE-bla cells, forskolin, beta-lactamase FRET, potentiator mode; S1P1 agonist co-added at EC20, 2 nM; 100% = saturating reference agonist, 0% = basal; AID 449;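 active means activation above a cutoff set at the mean activation of all tested compounds plus 3 SD, cut at about 54% in these data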;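 further: forskolin at 4 µM as EC80 and the EC20 agonist is SEW2871; 100% = SEW2871 at its EC100 plus forskolin at EC80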
S1P3 agonist – agonists of human S1P3 receptor; Q99500; S1P3 NFAT-BLA reporter cells, agonism, FRET ratio; relative to 1 µM S1P, basal subtracted; activation, % at 4.5 µM; 0.1% of 60,000 active; AID 373;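 active means activation above the screen-wide mean plus 3 SD, cut at about 4.5% in these data, passing the limit was not always enough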
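Assay system: stable CHO line with human S1P3, Gα16, NFAT-BLA reporter; Detection: FRET β-lactamase substrate fluorescence, excitation 405 nm, 460/535 nm emission ratio, background-subtracted; Read-out: percent activation versus median 1 µM S1P response, basal-subtracted, per plate; Incubation: cells plated overnight, compound 4 h 37 °C, substrate 2 h RT.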
5HT1a ag – activates the human 5-HT1a serotonin receptor. 0.56% of 65,000 active. P08908. CHO 5-HT1a Ga15 NFAT-bla reporter, FRET ratio; 0% basal, 100% maximal reference agonist. activation, % at 10 µM;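 active means activation above the screen-wide mean activation plus 3 SD, cut at about 19% in these data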;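 further: 0% = DMSO wells and 100% = 5-CT at EC100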
Target sequence (P08908 whole entry, looked up): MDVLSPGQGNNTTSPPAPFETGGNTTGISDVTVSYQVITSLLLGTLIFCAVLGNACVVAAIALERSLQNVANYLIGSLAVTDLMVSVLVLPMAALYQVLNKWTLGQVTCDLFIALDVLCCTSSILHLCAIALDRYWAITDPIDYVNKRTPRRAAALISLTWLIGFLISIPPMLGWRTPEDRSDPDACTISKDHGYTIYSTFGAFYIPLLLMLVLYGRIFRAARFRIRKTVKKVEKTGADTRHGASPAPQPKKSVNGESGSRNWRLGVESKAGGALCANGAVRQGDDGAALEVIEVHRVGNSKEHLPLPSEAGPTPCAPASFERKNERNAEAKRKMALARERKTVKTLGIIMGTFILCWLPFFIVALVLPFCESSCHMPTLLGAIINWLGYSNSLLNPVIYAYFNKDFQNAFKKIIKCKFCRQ
HTR1E antagonist – antagonists of human 5-HT1E serotonin receptor; AID 571; 0.99% of 65,000 active; inhibition, % at 6 µM; CHO 5-HT1E Ga15 NFAT-bla reporter, FRET, antagonist; P28566;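 active means inhibition above a set limit, the mean inhibition across every tested compound plus 3 SD, cut at about 29% in these data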;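 further: signal is the 460 over 535 nm emission ratio of beta-lactamase substrate; 0% = agonist plus DMSO wells and 100% = wells without agonist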
5-HT1A blocker – antagonists of human 5-HT1a serotonin receptor; CHO 5-HT1a Ga15 NFAT-bla reporter, antagonist mode; inhibition, % at 10 µM; 0.68% of 62,000 active; AID 612;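 active means inhibition above the mean of all tested compounds plus 3 SD, cut at about 43% in these data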;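 further: receptor stimulated by 5-CT agonist at 100 nM near EC80; beta-lactamase reporter measured by ratiometric fluorescence of a cleavable substrate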
HTR1E agonist – activates the human 5-HT1E serotonin receptor. P28566. CHO 5-HT1E Ga15 NFAT-bla reporter, FRET; 0% DMSO wells, 100% control agonist wells. activation, % at 6 µM. 0.69% of 65,000 active. AID 574;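 active means activation above a set limit, the screen-wide mean activation plus 3 SD, cut at about 8.5% in these data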;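 further: 100% = positive control agonist at 1 µM giving full maximal response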
* marks the source's active call; other numbers are inactive results. Shown are actives, neighbours in structure and some others; about 2.9% of the full set was active somewhere.

What do the screens show for `COc1ccccc1N(CC(=O)Nc1cccnc1)S(C)(=O)=O`?
S1P1 ag pot: -28; S1P3 agonist: -1; 5HT1a ag: -1; HTR1E antagonist: 1; 5-HT1A blocker: -6; HTR1E agonist: -1

Results for CC(C)C(NS(=O)(=O)c1cccs1)C(=O)NCc1ccc2c(c1)OCO2 (stereo not drawn) ?
S1P1 ag pot: -7; S1P3 agonist: 0; 5HT1a ag: 0; HTR1E antagonist: -11; 5-HT1A blocker: -4; HTR1E agonist: 1

How did CC(=O)c1ccc(NC(=O)N2CCN(c3cccc(Cl)c3)CC2)cc1 do in these assays?
S1P1 ag pot: 65*; S1P3 agonist: -2; 5HT1a ag: -1; HTR1E antagonist: 24; 5-HT1A blocker: 33; HTR1E agonist: 3

Results for OC(CN1CCN(c2cccc(C(F)(F)F)c2)CC1)c1c[nH]c2ccccc12 (stereo not drawn) ?
S1P1 ag pot: 11; S1P3 agonist: -1; 5HT1a ag: 55*; HTR1E antagonist: -4; 5-HT1A blocker: 11; HTR1E agonist: 1

Results for CCOC(=O)c1ccccc1NC(=O)CSc1nnc(COc2ccccc2C)n1C ?
S1P1 ag pot: -6; S1P3 agonist: -1; 5HT1a ag: -1; HTR1E antagonist: 12; 5-HT1A blocker: 16; HTR1E agonist: -1

What do the screens show for `Cc1ccc(N=c2oc3cc(O)ccc3cc2C(N)=O)cc1`?
S1P1 ag pot: -31; S1P3 agonist: 0; 5HT1a ag: 71*; HTR1E antagonist: -9; 5-HT1A blocker: -168; HTR1E agonist: 22*

Results for N#Cc1c(N)nc2c(c1-c1ccccc1)CCCC2 ?
S1P1 ag pot: -38; S1P3 agonist: 1; 5HT1a ag: -2; HTR1E antagonist: 6; 5-HT1A blocker: 2; HTR1E agonist: 1

Results for CCOC(=O)c1c(NC(=O)c2nn(CC)cc2Br)c(C#N)nn1-c1ccccc1 ?
S1P1 ag pot: -25; S1P3 agonist: -2; 5HT1a ag: 2; HTR1E antagonist: 18; 5-HT1A blocker: 4; HTR1E agonist: 0

How did O=c1[nH]c(=O)n(CCO)c2nnn(Cc3ccccc3)c12 do in these assays?
S1P1 ag pot: -14; S1P3 agonist: 0; 5HT1a ag: -2; HTR1E antagonist: 0; 5-HT1A blocker: 11; HTR1E agonist: 0

What do the screens show for `N#Cc1ccc(N2CCN(C(=O)c3cccc(F)c3)CC2)c(F)c1`?
S1P1 ag pot: 7; S1P3 agonist: -2; 5HT1a ag: -1; HTR1E antagonist: 15; 5-HT1A blocker: 2; HTR1E agonist: 1

Results for CCOc1ccc(OCC)c(NC(=O)CN2CCN(c3cccc(C)c3C)CC2)c1 ?
5HT1a ag: 4; HTR1E antagonist: -7; 5-HT1A blocker: -11; HTR1E agonist: 28*

How did COCCn1c(=O)[nH]c2cc(C(=O)NCCN3CCN(c4ccccc4F)CC3)ccc2c1=O do in these assays?
5HT1a ag: 1; HTR1E antagonist: 12; 5-HT1A blocker: 52*; HTR1E agonist: 0

How did CCOC(=O)N1CCN(C(=O)c2cnn(-c3ccccc3)c2NC(=O)c2ccccc2F)CC1 do in these assays?
S1P1 ag pot: 10; S1P3 agonist: 0; 5HT1a ag: -3; HTR1E antagonist: -3; 5-HT1A blocker: 11; HTR1E agonist: -1

What do the screens show for `COc1ccc(CC(=O)Nc2cccc(-c3nnc(-c4ccc(C)cc4)o3)c2)cc1OC`?
S1P1 ag pot: 2; S1P3 agonist: 0; 5HT1a ag: -1; HTR1E antagonist: 34*; 5-HT1A blocker: -6; HTR1E agonist: 0

What do the screens show for `N#Cc1ccc(Oc2cccnc2)cc1C#N`?
S1P3 agonist: 0; 5HT1a ag: 1; HTR1E antagonist: -2; 5-HT1A blocker: -6; HTR1E agonist: 0

How did Cc1cc(=O)oc(C)c1C(=O)NCCNC(=O)c1c(C)cc(=O)oc1C do in these assays?
S1P1 ag pot: -14; S1P3 agonist: -3; 5HT1a ag: -1; HTR1E antagonist: -11; HTR1E agonist: 39*

Results for CCCCn1c(CN2CCN(c3cccc(Cl)c3)CC2)nc2c1c(=O)n(C)c(=O)n2C ?
S1P1 ag pot: -3; S1P3 agonist: 1; 5HT1a ag: 2; HTR1E antagonist: -8; 5-HT1A blocker: -12; HTR1E agonist: 2
